Key:
[1] = (§1) Cytotoxicity against human HepG2 cells after 72 hrs by MTT assay; format: cell-based; details: HepG2 cells
How it was run: (§2)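 Cells plated in RPMI with 10% FCS, L-glutamine and penicillin/streptomycin, 24 h at 37 °C, 6% CO2. Compound dilutions then added for 72 h. MTT 0.5 mg/mL in PBS for 2 h, formazan dissolved in DMSO, A570 with 630 nm reference. Viability taken as % of untreated control. Doxorubicin served as positive control. CC50 from the dose-response curve.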

[2] = Selectivity ratio of IC50 for Plasmodium falciparum K1 to IC50 for Leishmania infantum MCAN/ES/98/LLM-877 promastigotes; format: functional
[3] = system: Leishmania infantum; experiment: Antimicrobial activity against Leishmania infantum MCAN/ES/98/LLM-877 promastigotes after 72 hrs by MTT assay; format: functional, organism-based; details: MCAN/ES/98/LLM-877, 72 h
How it was run: (§3)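 Log-phase promastigotes in Schneider's medium with 20% FCS, 2 mM L-glutamine and penicillin/streptomycin, at 10⁶ parasites/mL. Compound dilutions run in duplicate, final DMSO <0.5%, 72 h at 27 °C. MTT 0.5 mg/mL for 6 h at 27 °C, formazan dissolved in DMSO, A570.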

[4] = system: Plasmodium falciparum; experiment: Antiplasmodial activity against Plasmodium falciparum K1 infected in human erythrocytes after 72 hrs by SYBR Green I fluorescence assay; format: functional, organism-based; details: K1, 72 h
How it was run: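 K1 strain, resistant to chloroquine, pyrimethamine and proguanil, grown in A+ human erythrocytes with RPMI 1640, HEPES, NaHCO3 and 10% A+ serum. Rings synchronized with 5% sorbitol. Compounds tested at 2% hematocrit and 1% parasitaemia, 72 h at 37 °C in 5% O2, 5% CO2, in triplicate. DNA read by SYBR Green I lysis, 15 min, ex 497/em 520 nm. IC50 from three independent experiments.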

[5] = Selectivity index, ratio of CC50 for human HepG2 cells to IC50 for Leishmania donovani MHOM/IN/00/DEVI; format: functional
How it was run: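 SI = HepG2 CC50 / L. donovani IC50.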

[6] = Cytotoxicity against mouse J774.1 cells after 72 hrs by MTT assay; format: cell-based; details: for CC50 at 72 h: J774.1 cells; for CC50: j774.1, 72 h; how it was run: as §2
[7] = Selectivity ratio of IC50 for Plasmodium falciparum K1 to IC50 for Leishmania donovani MHOM/IN/00/DEVI promastigotes; format: functional
[8] = system: Leishmania donovani; experiment: Antimicrobial activity against Leishmania donovani MHOM/IN/00/DEVI amastigotes infected in mouse J774.1 cells after 120 hrs by microscopic analysis; format: functional, organism-based; details: J774.1, 120 h
How it was run: (§4)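 J774A.1 macrophages seeded at 5x10⁴ cells/mL, 24 h at 37 °C, 6% CO2. L. donovani promastigotes acidified 24 h at 27 °C in Schneider 20% FCS pH 5.4, then used to infect at 10:1 for 24 h. Compounds added in duplicate, final DMSO <0.5%, 120 h at 37 °C. Cells methanol-fixed and Giemsa-stained, ≥200 cells counted for % infected. IC50 by non-linear regression, mean of three independent experiments.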

[9] = Selectivity ratio of IC50 for Plasmodium falciparum K1 to IC50 for Leishmania donovani MHOM/IN/00/DEVI amastigotes; format: functional
[10] = system: Leishmania donovani; experiment: Antimicrobial activity against Leishmania donovani MHOM/IN/00/DEVI promastigotes after 72 hrs by MTT assay; format: functional, organism-based; how it was run: as §3
[11] = Selectivity index, ratio of CC50 for mouse J774.1 cells to IC50 for Leishmania donovani MHOM/IN/00/DEVI; format: functional
[12] = system: Leishmania donovani; experiment: Antimicrobial activity against Leishmania donovani amastigotes; format: functional, organism-based; how it was run: as §4
[13] = system: Leishmania donovani; experiment: Antimicrobial activity against Leishmania donovani promastigotes; format: functional, organism-based; how it was run: as §3
[14] = system: HepG2; experiment: as §1; format: cell-based; details: hepg2, 72 h; how it was run: as §2
[15] = Leishmania donovani, MHOM/IN/00/DEVI, 72 h, read-out: IC50

## O=[N+]([O-])c1c(CS(=O)(=O)c2ccccc2)nc2c(Br)cc(Br)cn12
[1]
  CC50 at 72 h: > 31 µM
[2]
  Ratio IC50: 4.8
[3]
  IC50: 3.3 µM
[4]
  IC50: 16 µM
[5]
  Ratio CC50/IC50: >17.2
[6]
  CC50 at 72 h: > 25 µM
[7]
  Ratio IC50: 8.9
[8]
  IC50: 5.5 µM
[9]
  Ratio IC50: 3
[10]; [15]
  IC50: 1.8 µM
[11]
  Ratio CC50/IC50: >13.4

## CCCCCCCCCCCCCCCCOP(=O)([O-])OCC[N+](C)(C)C [MILTEFOSINE]
[6]
  CC50 at 72 h: 94.6 µM
[8]
  IC50: 6.8 µM

## C[C@@H]1[C@H](O)[C@@H](C)/C=C/C=C/C=C/C=C/C=C/C=C/C=C/[C@H](O[C@@H]2O[C@H](C)[C@@H](O)[C@H](N)[C@@H]2O)C[C@@H]2O[C@](O)(C[C@@H](O)C[C@@H](O)[C@H](O)CC[C@@H](O)C[C@@H](O)CC(=O)O[C@H]1C)C[C@H](O)[C@H]2C(=O)O [AMPHOTERICIN B]
[3]
  IC50: 0.04 µM
[6]
  CC50 at 72 h: 3.1 µM
[8]
  IC50: 0.07 µM

## CSc1ccc(OCc2ncc([N+](=O)[O-])n2C)cc1 [FEXINIDAZOLE]
[12]
  IC50: 2.8 µM
[13]
  IC50: 5.6 µM

## O=[N+]([O-])c1c(CS(=O)(=O)c2ccccc2)nc2ccc(-c3ccc4ccccc4c3)cn12
[14]
  CC50: ND(Insoluble)
[6]
  CC50: ND(Insoluble)
[10]
  IC50: ND(Insoluble)

## N=C(N)c1ccc(OCCCCCOc2ccc(C(=N)N)cc2)cc1 [PENTAMIDINE]
[5]
  Ratio CC50/IC50: 0.4
[6]
  CC50 at 72 h: 1 µM
[8]
  IC50: > 20 µM
[11]
  Ratio CC50/IC50: 0.1

## COc1ccc(Sc2c([N+](=O)[O-])cc(C#N)cc2[N+](=O)[O-])cc1
[12]
  IC50: 0.7 µM

## O=C1C(O)=C([C@H]2CC[C@H](c3ccc(Cl)cc3)CC2)C(=O)c2ccccc21 [ATOVAQUONE]
[4]
  IC50: 0.0015 µM

## O=[N+]([O-])c1c(CS(=O)(=O)c2ccccc2)nc2ccc(Br)cn12
[1]
  CC50 at 72 h: > 100 µM
[3]
  IC50: > 25 µM
[4]
  IC50: 41.2 µM
[5]
  Ratio CC50/IC50: >7.1
[6]
  CC50 at 72 h: 34.3 µM
[8]
  IC50: > 25 µM
[10]; [15]
  IC50: 14 µM
[11]
  Ratio CC50/IC50: 2.5

## COc1ccc(-c2ccc3nc(CS(=O)(=O)c4ccccc4)c([N+](=O)[O-])n3c2)cc1
[14]
  CC50: ND(Insoluble)
[6]
  CC50: ND(Insoluble)
[10]
  IC50: ND(Insoluble)

## O=[N+]([O-])c1c(CS(=O)(=O)c2ccccc2)nc2ccc(-c3cccc(C(F)(F)F)c3)cn12
[14]
  CC50: ND(Insoluble)
[6]
  CC50: ND(Insoluble)
[10]
  IC50: ND(Insoluble)
